IC50 data for one compound are collected here from ChEMBL document CHEMBL1140405, “6-Acylamino-2-aminoquinolines as potent melanin-concentrating hormone 1 receptor antagonists. Identification, structure-activity relationship, and investigation of binding mode” (J Med Chem, 2005).

One assay addresses D(3) dopamine receptor (Homo sapiens, UniProt P35462). Briefly: Inhibitory concentration against dopamine receptor D3.
Assay [1] concerns the target T1, 5-hydroxytryptamine receptor 2C (Homo sapiens, UniProt P28335).
T1 sequence (P28335 whole entry): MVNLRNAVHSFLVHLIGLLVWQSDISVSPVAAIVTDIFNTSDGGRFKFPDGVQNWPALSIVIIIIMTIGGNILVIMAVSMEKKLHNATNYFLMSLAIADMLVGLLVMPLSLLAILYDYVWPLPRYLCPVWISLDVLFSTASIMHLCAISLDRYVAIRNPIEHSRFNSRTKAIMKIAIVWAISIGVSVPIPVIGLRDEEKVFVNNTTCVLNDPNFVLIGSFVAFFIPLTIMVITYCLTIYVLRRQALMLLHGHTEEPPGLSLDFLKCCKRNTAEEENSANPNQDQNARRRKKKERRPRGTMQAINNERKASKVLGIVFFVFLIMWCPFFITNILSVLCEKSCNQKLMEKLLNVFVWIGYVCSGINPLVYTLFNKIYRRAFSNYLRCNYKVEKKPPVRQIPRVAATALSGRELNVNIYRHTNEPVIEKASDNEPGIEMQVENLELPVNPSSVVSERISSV
In words: Inhibitory concentration against 5-hydroxytryptamine 2C receptor expressed in CHO-K1 cells using [3H]mesulergine. Type of assay: cell-based. The essentials: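 SPA competition binding on purchased membranes from CHO-K1 cells expressing h5-HT2c (4 μg/well), with YSi-WGA beads (0.4 mg/well) and [3H]mesulergine tracer, across various test-compound concentrations. Buffer is 50 mM Tris pH 7.7, 50 mM MgCl2 and 0.1% pargyline. Nonspecific binding uses 1 μM cold mesulergine. IC50 is taken by nonlinear regression.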

For assay [2], the target named is 5-hydroxytryptamine receptor 2A (Homo sapiens, UniProt P28223). In words: Inhibitory concentration against 5-hydroxytryptamine 2A receptor.
For a further assay, the target named is Histamine H1 receptor (Homo sapiens, UniProt P35367). Briefly: Inhibitory concentration against Histamine H1 receptor.
Assay [3] concerns the target Sodium-dependent dopamine transporter (Homo sapiens, UniProt Q01959). In words: Inhibitory concentration against dopamine transporter.
Assay [4] concerns the target T2, Muscarinic acetylcholine receptor M1 (Homo sapiens, UniProt P11229).
T2 sequence (P11229 whole entry): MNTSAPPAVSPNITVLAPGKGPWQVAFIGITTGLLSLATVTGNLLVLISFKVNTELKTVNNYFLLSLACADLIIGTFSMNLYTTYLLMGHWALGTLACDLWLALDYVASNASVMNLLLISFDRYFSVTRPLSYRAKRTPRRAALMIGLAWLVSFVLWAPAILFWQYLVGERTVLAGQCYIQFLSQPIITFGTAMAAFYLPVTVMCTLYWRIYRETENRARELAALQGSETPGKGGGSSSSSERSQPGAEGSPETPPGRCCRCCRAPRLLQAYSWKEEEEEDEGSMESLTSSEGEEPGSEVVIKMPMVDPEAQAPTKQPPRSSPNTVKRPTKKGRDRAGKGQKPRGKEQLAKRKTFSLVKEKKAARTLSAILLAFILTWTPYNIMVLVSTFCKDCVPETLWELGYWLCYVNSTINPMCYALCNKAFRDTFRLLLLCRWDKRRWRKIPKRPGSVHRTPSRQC
Briefly: Inhibitory concentration against muscarinic acetylcholine receptor M1.

Another assay addresses Histamine H2 receptor (Homo sapiens, UniProt P25021). Briefly: Inhibitory concentration against Histamine H2 receptor.
The next assay addresses D(1A) dopamine receptor (Homo sapiens, UniProt P21728). In words: Inhibitory concentration against dopamine receptor D1.
Assay [5] concerns the target T3, Adrenergic receptor alpha-2 (Homo sapiens, UniProt P08913+P18825+P18089).
T3 sequence (P08913 whole entry): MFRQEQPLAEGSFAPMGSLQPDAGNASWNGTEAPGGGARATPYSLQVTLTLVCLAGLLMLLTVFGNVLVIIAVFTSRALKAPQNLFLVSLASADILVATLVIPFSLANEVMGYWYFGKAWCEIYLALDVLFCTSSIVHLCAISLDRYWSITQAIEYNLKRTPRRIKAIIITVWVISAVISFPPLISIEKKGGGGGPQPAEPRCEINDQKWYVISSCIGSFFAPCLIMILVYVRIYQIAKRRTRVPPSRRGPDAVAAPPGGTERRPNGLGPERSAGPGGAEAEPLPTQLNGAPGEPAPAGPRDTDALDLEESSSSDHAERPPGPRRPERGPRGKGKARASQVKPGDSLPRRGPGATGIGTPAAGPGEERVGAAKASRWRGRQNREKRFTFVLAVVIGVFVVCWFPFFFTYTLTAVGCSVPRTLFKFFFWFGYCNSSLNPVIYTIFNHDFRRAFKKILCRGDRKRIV
T3 sequence (P18825 whole entry): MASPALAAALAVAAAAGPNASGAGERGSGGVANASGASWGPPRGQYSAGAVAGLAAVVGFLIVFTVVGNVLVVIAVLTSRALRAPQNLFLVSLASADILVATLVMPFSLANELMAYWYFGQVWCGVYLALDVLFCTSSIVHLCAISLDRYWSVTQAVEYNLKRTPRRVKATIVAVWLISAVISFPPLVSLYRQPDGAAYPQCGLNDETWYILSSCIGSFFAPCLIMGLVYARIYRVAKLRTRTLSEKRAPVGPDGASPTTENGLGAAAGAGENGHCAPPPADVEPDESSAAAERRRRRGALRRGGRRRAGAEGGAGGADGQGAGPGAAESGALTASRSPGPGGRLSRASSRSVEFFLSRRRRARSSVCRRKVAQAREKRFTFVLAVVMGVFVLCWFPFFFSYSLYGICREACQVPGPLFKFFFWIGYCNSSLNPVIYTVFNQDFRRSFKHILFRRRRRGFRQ
T3 sequence (P18089 whole entry): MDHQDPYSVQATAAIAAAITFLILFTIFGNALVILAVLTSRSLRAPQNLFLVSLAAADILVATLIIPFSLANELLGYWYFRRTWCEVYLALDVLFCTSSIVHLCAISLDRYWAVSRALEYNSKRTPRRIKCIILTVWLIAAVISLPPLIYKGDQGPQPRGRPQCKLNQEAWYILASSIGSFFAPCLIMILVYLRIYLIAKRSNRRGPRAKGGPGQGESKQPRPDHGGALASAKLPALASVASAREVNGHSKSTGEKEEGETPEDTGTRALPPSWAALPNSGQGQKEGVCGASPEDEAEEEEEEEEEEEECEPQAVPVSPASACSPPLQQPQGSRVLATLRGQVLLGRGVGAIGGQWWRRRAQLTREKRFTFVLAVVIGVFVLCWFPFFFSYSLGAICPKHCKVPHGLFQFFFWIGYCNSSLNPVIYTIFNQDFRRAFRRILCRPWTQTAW
Briefly: Inhibitory concentration against alpha-2 adrenergic receptor. Type of assay: protein assay.

The target of assay [6] is 5-hydroxytryptamine receptor 1B (Homo sapiens, UniProt P28222). In words: Inhibitory concentration against 5-hydroxytryptamine 1B receptor.
Assay [7] has as its target T4, Muscarinic acetylcholine receptor M2 (Homo sapiens, UniProt P08172).
T4 sequence (P08172 whole entry): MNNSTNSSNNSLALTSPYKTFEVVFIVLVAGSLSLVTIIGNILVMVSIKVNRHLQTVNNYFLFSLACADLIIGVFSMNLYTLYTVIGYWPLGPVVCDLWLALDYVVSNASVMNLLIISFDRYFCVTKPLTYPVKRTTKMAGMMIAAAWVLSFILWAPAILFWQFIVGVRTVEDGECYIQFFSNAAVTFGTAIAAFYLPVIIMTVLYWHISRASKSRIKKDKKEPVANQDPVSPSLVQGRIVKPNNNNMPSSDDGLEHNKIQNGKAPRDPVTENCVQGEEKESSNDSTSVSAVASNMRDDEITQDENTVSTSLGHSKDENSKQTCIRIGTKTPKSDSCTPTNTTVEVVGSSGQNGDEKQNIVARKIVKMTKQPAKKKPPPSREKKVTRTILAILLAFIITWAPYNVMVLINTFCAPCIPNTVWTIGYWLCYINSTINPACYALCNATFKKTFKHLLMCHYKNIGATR
In words: Inhibitory concentration against muscarinic acetylcholine receptor M2.

Sequence of Sodium-dependent dopamine transporter (Q01959 whole entry): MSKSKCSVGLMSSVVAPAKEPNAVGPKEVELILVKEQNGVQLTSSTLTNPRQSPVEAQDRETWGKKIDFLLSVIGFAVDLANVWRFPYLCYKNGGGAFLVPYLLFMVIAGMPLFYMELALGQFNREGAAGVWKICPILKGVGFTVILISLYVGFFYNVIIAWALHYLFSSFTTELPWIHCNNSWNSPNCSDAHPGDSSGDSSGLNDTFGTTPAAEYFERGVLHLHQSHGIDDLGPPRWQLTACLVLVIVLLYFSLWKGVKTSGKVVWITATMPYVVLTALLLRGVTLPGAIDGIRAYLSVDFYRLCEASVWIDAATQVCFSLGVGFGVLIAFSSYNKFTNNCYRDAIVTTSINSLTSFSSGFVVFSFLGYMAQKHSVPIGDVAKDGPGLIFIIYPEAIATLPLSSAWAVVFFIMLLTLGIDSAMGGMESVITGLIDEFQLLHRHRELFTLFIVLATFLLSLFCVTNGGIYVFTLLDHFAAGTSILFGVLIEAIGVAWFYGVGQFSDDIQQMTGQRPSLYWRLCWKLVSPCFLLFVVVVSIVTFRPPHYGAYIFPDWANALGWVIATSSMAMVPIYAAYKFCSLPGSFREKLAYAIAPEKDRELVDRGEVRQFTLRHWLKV
Sequence of 5-hydroxytryptamine receptor 1B (P28222 whole entry): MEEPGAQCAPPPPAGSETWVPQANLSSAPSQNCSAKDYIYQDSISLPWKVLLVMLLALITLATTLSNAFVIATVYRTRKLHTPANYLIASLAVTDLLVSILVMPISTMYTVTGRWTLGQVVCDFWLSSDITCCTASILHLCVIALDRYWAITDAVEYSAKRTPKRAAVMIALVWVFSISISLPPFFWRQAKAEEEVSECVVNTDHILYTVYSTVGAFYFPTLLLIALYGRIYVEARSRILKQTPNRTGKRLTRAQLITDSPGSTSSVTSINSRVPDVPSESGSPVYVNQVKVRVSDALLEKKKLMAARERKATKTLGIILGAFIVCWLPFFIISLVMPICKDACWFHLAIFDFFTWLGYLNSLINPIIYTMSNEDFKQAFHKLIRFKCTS
Sequence of Histamine H2 receptor (P25021 whole entry): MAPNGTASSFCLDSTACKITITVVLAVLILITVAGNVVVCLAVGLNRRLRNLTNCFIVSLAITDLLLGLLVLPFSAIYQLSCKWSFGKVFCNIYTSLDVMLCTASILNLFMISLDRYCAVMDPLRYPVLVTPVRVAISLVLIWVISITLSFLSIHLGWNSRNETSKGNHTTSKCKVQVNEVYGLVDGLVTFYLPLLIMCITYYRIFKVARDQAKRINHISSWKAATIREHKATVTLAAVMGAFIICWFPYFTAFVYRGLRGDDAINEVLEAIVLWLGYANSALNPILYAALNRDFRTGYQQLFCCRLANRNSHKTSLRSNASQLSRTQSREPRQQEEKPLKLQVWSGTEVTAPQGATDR
Sequence of D(3) dopamine receptor (P35462 whole entry): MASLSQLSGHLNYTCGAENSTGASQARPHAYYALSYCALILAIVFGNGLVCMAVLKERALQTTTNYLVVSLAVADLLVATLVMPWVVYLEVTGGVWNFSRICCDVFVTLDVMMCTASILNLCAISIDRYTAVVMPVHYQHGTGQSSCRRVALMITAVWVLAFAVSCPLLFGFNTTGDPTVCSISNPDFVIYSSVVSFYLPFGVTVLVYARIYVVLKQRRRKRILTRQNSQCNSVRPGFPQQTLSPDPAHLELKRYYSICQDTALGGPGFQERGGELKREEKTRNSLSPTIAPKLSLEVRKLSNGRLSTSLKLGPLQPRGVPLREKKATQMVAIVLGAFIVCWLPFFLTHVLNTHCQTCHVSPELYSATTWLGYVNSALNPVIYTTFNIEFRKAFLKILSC
Sequence of Histamine H1 receptor (P35367 whole entry): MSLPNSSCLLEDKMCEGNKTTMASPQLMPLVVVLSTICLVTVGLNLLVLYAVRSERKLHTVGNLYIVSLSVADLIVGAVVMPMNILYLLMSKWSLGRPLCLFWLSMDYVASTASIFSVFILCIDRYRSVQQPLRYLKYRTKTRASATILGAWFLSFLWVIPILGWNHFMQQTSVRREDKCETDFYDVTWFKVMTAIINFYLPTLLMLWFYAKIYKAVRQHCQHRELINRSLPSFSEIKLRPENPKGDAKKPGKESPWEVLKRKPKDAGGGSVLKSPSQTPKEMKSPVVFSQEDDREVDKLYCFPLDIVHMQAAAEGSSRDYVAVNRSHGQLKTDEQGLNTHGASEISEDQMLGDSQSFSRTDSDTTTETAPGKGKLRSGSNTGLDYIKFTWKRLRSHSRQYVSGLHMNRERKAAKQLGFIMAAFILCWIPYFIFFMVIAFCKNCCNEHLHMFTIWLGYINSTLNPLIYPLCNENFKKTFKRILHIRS
Sequence of 5-hydroxytryptamine receptor 2A (P28223 whole entry): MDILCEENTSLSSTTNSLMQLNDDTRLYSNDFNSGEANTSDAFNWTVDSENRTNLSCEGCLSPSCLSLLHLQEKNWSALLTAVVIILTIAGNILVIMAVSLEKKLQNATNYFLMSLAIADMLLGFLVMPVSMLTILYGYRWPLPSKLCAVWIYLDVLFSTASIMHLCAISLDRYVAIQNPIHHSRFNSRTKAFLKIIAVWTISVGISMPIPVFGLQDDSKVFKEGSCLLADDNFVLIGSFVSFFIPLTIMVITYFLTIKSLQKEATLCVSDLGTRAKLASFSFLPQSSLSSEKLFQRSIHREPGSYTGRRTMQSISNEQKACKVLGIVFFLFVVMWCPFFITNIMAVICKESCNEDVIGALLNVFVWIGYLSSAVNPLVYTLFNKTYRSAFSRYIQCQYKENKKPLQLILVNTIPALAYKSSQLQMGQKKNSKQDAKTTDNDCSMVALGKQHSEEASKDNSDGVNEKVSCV
Sequence of D(1A) dopamine receptor (P21728 whole entry): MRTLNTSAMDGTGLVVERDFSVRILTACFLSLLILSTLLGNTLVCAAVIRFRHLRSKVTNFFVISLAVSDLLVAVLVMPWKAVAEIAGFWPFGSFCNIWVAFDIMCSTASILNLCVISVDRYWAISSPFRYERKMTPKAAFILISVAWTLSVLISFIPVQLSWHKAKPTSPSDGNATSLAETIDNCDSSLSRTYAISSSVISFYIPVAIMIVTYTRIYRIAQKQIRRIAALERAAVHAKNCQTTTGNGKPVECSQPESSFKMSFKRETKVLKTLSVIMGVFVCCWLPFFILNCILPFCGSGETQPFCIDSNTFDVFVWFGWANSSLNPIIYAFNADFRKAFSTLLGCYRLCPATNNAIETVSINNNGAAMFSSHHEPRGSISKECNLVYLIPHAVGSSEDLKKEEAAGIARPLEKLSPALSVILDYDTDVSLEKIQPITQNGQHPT

The term IC50 denotes the concentration that inhibits the measured activity by half. Read a low IC50 as higher potency. For the compound `Cc1cc(N(C)CCN(C)C)nc2ccc(NC(=O)/C=C/c3ccc(OC(F)(F)F)cc3)cc12`, the half-inhibitory concentration (IC50) is 2300 nM against D(3) dopamine receptor; 900 nM in [1]; 1900 nM in assay [2]; over 10000 nM against Histamine H1 receptor; 10000 nM in assay [3]; 1300 nM in assay [4]. Also, the IC50 on Histamine H2 receptor stood at 860 nM; on D(1A) dopamine receptor, 900 nM; in [5] it was 1300 nM; in assay [6], 800 nM; in assay [7], 480 nM.
